# Only some compounds are listed: those with a hit (about 2.8% of all), similar ones and a draw of the others.
# PAFAH2 inh = PAFAH2 enzyme inhibitors, primary screen, biochemical, fluorescence polarization, human. Platelet-activating factor acetylhydrolase 2, cytoplasmic (Homo sapiens), Q99487. recombinant PAFAH2, FP-rhodamine activity probe. inhibition, % at 3.39 µM. 340,000 compounds, 0.99% hits. AID 492956, 2010;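 active = inhibition above the mean over all tested compounds plus 3 SD, cut at about 30% in these data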;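 also: inhibitors block probe labeling of enzyme so polarization drops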
# HTRA1 inh = HTRA1 serine protease inhibitors, primary screen, biochemical, fluorescence polarization, HTS; Q92743; recombinant HTRA1, FP-rhodamine activity-based probe; inhibition, % at 5.96 µM; 340,000 compounds, 0.5% hits; in the data active = inhibition above about 36%
# PAFAH1B2 FP inh = PAFAH1B2 enzyme inhibitors, primary screen, biochemical, fluorescence polarization, human. AID 492953, 2010. 340,000 compounds, 1.2% hits. inhibition, % at 3.39 µM. recombinant PAFAH1B2, FP-rhodamine activity probe. Platelet-activating factor acetylhydrolase IB subunit alpha2 (Homo sapiens), P68402;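 active = inhibition above the mean of all tested compounds plus 3 SD, cut at about 24% in these data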
# Target sequence (P68402 whole entry, looked up): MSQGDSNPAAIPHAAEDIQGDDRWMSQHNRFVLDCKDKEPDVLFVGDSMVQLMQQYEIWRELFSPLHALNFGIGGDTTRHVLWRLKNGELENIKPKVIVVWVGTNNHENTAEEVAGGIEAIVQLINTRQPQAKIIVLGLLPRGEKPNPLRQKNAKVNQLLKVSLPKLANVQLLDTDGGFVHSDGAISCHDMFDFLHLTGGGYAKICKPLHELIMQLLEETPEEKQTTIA
# pPAFAH FP inh = pPAFAH enzyme inhibitors, primary screen, biochemical, fluorescence polarization, human. recombinant pPAFAH, FP-rhodamine probe fluorescence polarization. inhibition, % at 3.39 µM. 330,000 compounds, 1.5% hits;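 active = inhibition above the mean inhibition across the screen plus 3 SD, cut at about 25% in these data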;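 also: inhibitors block binding of the rhodamine activity-based probe so polarization drops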
# Target sequence (Q13093 whole entry, looked up): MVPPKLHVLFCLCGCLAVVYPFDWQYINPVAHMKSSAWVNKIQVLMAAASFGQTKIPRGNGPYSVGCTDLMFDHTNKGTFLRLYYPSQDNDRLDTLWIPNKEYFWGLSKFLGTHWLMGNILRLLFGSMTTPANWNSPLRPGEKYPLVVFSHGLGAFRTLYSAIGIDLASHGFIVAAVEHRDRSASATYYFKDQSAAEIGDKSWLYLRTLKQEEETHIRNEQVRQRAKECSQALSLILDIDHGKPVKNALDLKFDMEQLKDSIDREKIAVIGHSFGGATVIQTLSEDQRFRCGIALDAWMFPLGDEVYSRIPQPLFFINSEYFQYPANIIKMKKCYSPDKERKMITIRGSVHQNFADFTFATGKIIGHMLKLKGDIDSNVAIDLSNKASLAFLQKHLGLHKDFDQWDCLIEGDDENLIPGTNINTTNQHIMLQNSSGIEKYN
# ABHD4 inh = ABHD4 inhibitors, primary screen, biochemical, fluorescence polarization, mouse; (Lyso)-N-acylphosphatidylethanolamine lipase (Mus musculus), Q8VD66; purified mABHD4, FP-Rh probe fluorescence polarization; inhibition, % at 8.92 µM; 370,000 compounds, 0.54% hits;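 active = inhibition exceeding the mean over every tested compound plus 3 SD, cut at about 30% in these data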
#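 Assay system: mABHD4 protein; medium: HEPES pH 7.0, NaCl, Pluronic buffer; dosing: 8.92 µM, single dose; schedule: 45 min + 60 min at 25 °C; signal: FP readout, ex 525 nm / em 598 nm; read-out: normalized percent inhibition of probe labeling; repeats: single replicate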
# PAFAH1B3 inh = PAFAH1B3 enzyme inhibitors, primary screen, biochemical, fluorescence polarization, human; inhibition, % at 3.39 µM; Platelet-activating factor acetylhydrolase IB subunit alpha1 (Homo sapiens), Q15102; 340,000 compounds, 0.28% hits; recombinant PAFAH1B3, FP-rhodamine probe; AID 492972, 2010;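 active = inhibition above the screen-wide average of all tested compounds plus 3 SD, cut at about 25% in these data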
# A number is an active result; i = inactive; nt = no result shown.
SMILES,PAFAH2 inh,HTRA1 inh,PAFAH1B2 FP inh,pPAFAH FP inh,ABHD4 inh,PAFAH1B3 inh
C/C(C=Nn1c(-c2ccc(F)cc2)n[nH]c1=S)=C/c1ccco1,nt,nt,nt,nt,i,nt
Cc1ccc(Nc2cc(C)nn2-c2nc(C)cc(=O)[nH]2)cc1,i,50,i,30,nt,i
COc1cccc([C@@H]2CC=C(C(=O)O)[C@H](c3cccc(Cl)c3)N2S(=O)(=O)c2ccc(C)cc2)c1,i,i,i,i,i,i
O=C1NC(=Nc2ccccc2)SC1Cc1ccccc1 (configuration not stated),nt,nt,nt,i,i,nt
COc1ccc(CNS(=O)(=O)CCNC(=O)c2ccc3c(c2)OCO3)cc1,i,i,i,i,i,i
CCN1C(=O)N/C(=C/c2ccc(C)o2)C1=O,i,i,i,i,i,i
C/C(C=NNC(=O)c1cc(-c2ccc(Cl)cc2)n[nH]1)=C\c1ccccc1,nt,nt,nt,nt,i,nt
CCCC1CCC2(CC1)CCC2OC(=S)Nc1ccc(N(C)C)cc1 (configuration not stated),nt,nt,nt,nt,i,nt
CCOC(=O)CCCCC(=O)c1[nH]c(=O)[nH]c1CSc1nc2ccccc2[nH]1,i,i,25,i,i,i
COc1cc(/C=N/Nc2nc(C)nc3c2cnn3-c2ccccc2)ccc1O,i,i,28,nt,i,i
COc1ccc(OC)c(C(=O)CN2CCN(S(=O)(=O)c3ccc(Br)cc3)CC2)c1,i,i,29,i,i,i
C(=N\C(/N=C/c1ccco1)c1ccco1)/c1ccco1,i,i,i,i,i,i
S=c1[nH]nc(-c2n[nH]c3c2CCC3)n1N=Cc1ccc(OCc2ccccc2)cc1,nt,nt,nt,nt,i,nt
O=C(COC(=O)C12CC3CC(CC(Cl)(C3)C1)C2)Nc1ccc2[nH]c(=O)[nH]c2c1,i,i,28.2,i,i,i
CCCCNC(=O)c1cccc(S(=O)(=O)N2CC3(C)CC2CC(C)(C)C3)c1 (configuration not stated),i,i,36,i,i,i
O=c1cc(-c2ccccc2Cl)oc2ccc([N+](=O)[O-])c(O)c12,i,i,i,i,i,i
C#CCN1CC(N(C)CCCO)CS1(=O)=O (configuration not stated),nt,nt,nt,nt,i,nt
O=S(=O)(Nc1nc(-c2ccccc2)cs1)c1cc(Cl)ccc1Cl,i,i,i,28,i,i
O=S(=O)(NCCCc1ccccc1)c1ccc(F)c(F)c1,i,i,35.9,28.9,i,i
CCOC(=O)c1c(-c2ccccc2)csc1/N=C/C1C(=O)CCCC1=O,i,i,i,i,i,i
CCCCCCNC(=O)C1CSCCS(=O)(=O)N1Cc1ccc(C)cc1 (configuration not stated),nt,nt,nt,nt,i,nt
COc1ccccc1N1C(=N)S/C(=C\c2ccc(-c3ccccc3C(=O)O)o2)C1=O,i,i,i,i,i,i
Nc1cc2sc(-c3ccc(C(=O)O)cc3)nc2cc1Cl,i,i,i,i,i,i
O=C(CCN1CCN(S(=O)(=O)c2ccc(Cl)cc2)CC1)Nc1ccc(F)cc1,i,i,25,i,i,i
CCC(C)c1ccc(C2C3=C(Nc4nc(N)[nH]c(=O)c42)c2ccccc2C3=O)cc1 (configuration not stated),i,i,i,25,i,i
SMILES,PAFAH2 inh,HTRA1 inh,PAFAH1B2 FP inh,pPAFAH FP inh,ABHD4 inh,PAFAH1B3 inh
CC1CCN(C(=O)COC(=O)c2ccc(Cl)nc2)CC1,i,i,i,i,i,i
O=C(OC12CCCN(C1)/C(=C/c1ccccc1)C2)c1ccc(F)cc1 (configuration not stated),nt,nt,nt,nt,i,nt
NC(=O)NC(=O)COC(=O)c1cccc(S(=O)(=O)N2CCCCCC2)c1,i,i,27,i,i,i
O=c1[nH]n2c(=O)c3c([nH]c2c1N=Nc1cccc(Cl)c1)CCCC3,30,i,34,31,i,i
CC(C)=CCC/C(C)=C/CNCC(=O)N1c2ccccc2[C@]2(c3ccccc3)C[C@@H]3C(=O)N(C/C=C(\C)CCC=C(C)C)CC(=O)N3[C@H]12,nt,nt,nt,nt,i,nt
CCOC(=O)C1C(C(=O)OCC)C1(c1ccccc1)c1ccccc1 (configuration not stated),i,i,28.9,i,i,i
O=C(CCSc1ccc(Cl)cc1)c1ccco1,i,i,28.1,i,i,i
O=C(O)c1ccccc1C(=O)NCCc1c(C(=O)O)[nH]c2ccc(Cl)cc12,i,i,33.4,i,i,i
CCCC[C@H]1C2CC(OC(=O)Nc3cccc(C#N)c3)C(C2)[C@H]2CCCCN21 (some centres not stated),nt,nt,nt,nt,i,nt
O=C(CSC(=S)N1CCCC1)c1cc(Br)cc(Br)c1O,nt,nt,nt,25,i,nt
C/C(N)=C(/C#N)C(=O)COC(=O)CSc1ccccc1,i,i,26,i,i,i
O=c1[nH]c(SCc2ccc(Cl)cc2)nc2c1CCC2,i,i,52.4,25.7,i,i
COc1ccc(NS(=O)(=O)c2cccc(C(=O)NCC3(N4CCCCC4)CCCCC3)c2)cc1,i,i,i,32,i,i
CCc1ccc(NC(=O)NNC(=O)c2cc3ccccc3cc2O)cc1,i,i,i,33,i,i
CC(OC(=O)c1ccc([N+](=O)[O-])s1)C(=O)Nc1ncc(Cl)cc1Cl (configuration not stated),30,i,i,26,i,30
COc1cc(/C=C2\SC(=S)N(NC(=O)c3ccccc3O)C2=O)ccc1O,i,i,i,i,i,i
CC(/C=N/NC(=O)CSc1nnc(SCc2ccccc2)s1)=C\c1ccco1,i,i,i,27,i,i
CN(Cc1ccccc1F)C(=O)CCNC(=O)c1ccc(C(C)(C)C)cc1,i,i,28,i,i,i
COc1ccc(NS(=O)(=O)c2ccc(C(=O)NCC3(N4CCOCC4)CCCCC3)cc2)cc1,i,i,i,31,i,i
CC[C@H](C)Cc1cn([C@@H](CCCN=C(NC(=O)OC(C)(C)C)NC(=O)OC(C)(C)C)C(=O)NCCCCCCCCCCC(=O)N2CCN(C(=O)OC(C)(C)C)CC2)nn1,i,i,i,i,nt,26.7
C/C(=N\NC(=O)c1cccc(N/N=C(\C)c2cc(O)ccc2O)c1)c1cc(O)ccc1O,i,i,i,32,i,i
O=C(OCC(=O)N1CCOCC1)c1ccc2c(c1)OCCO2,i,i,i,i,i,i
Cc1ccc(C(=O)/C=C/c2ccc(-c3ccc(C)cc3)o2)cc1,i,i,i,25.7,i,i
O=C(Cc1c[nH]c2ccccc12)Nc1ccc(Nc2cccnc2)c(-c2ccc(-c3ccccc3)cc2F)c1,nt,nt,nt,nt,i,nt

# High-throughput results: PubChem BioAssay, The Scripps Research Institute Molecular Screening Center
